Legend:
Format in all cases: functional, cell-based
HT-29 = experiment: Cytotoxicity against human HT29 cells after 72 hrs by MTT assay; conditions: HT-29, 72 h
Method in brief: (§1)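 Cells (Caco-2 in Dulbecco's modified Eagle medium; HT-29 in McCoy's 5A; both with 10% FCS and 2 mM L-glutamine; KATO III in RPMI 1640 with 10% heat-inactivated FCS, 2 mM L-glutamine, 1 mM pyruvate, 5% CO2, 37 °C) plated at 1 × 10^4/well 24 h before adding AELs in PBS with 5-30% ethanol. After 72 h, MTT read-out. IC50 is 50% reduction in cell number; mean ± SD, n = 3-9.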

MDA-MB-435 [1] = experiment: Inhibition of Akt phosphorylation in MDA-MB-435 cells after 2 hrs; conditions: Homo sapiens, MDA-MB-435, 2 h
Method in brief: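 MDA-MB-435 cells at 70% confluency, serum-starved 18 h, then given compound for 2 h and stimulated with insulin 10 µg/mL for 30 min. Lysates taken in Laemmli buffer after an ice-cold PBS wash. Western blot probed for Ser473 phospho-Akt, with total Akt as loading control. Controls: no insulin, and wortmannin 2 µM for 2 h before insulin.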

MDA-MB-435 [2] = experiment: Cytotoxicity against human MDA-MB-435 cells after 3 days in serum free conditions by MTT assay; conditions: MDA-MB-435, 72 h
Method in brief: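 MDA-MB-435 cells grown in Dulbecco's modified Eagle medium with 10% FCS and 2 mM L-glutamine, then plated at 1 × 10^4/well 24 h before treatment. Lipids in PBS with 5-30% ethanol were added, and cells were incubated 3 days without serum to match the Akt study conditions. MTT read-out was expressed as percentage reduction in incorporated MTT, run in triplicate.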

Caco-2 = experiment: Cytotoxicity against human Caco-2 cells after 72 hrs by MTT assay; conditions: Caco-2, 72 h; method in brief: as §1
[3] = Cytotoxicity against human KATO3 cells after 72 hrs by MTT assay; conditions: KATO3, 72 h; method in brief: as §1

Row | Structure (SMILES) | IC50 (HT-29) [µM] | IC50 (MDA-MB-435 [1]) [µM] | IC50 (MDA-MB-435 [2]) [µM] | IC50 (Caco-2) [µM] | IC50 [3] [µM]
1 | CCCCCCCCCCCCCCCCOC[C@@H](O)COP(=O)(O)OC[C@H](O)CO | 105 | 24 | 73 |  | 
2 | CCCCCCCCCCCCCCCCCCOCC(COP(=O)([O-])OCC[N+](C)(C)C)OC (configuration not stated) [EDELFOSINE] |  | 3 | 12 |  | 
3 | CCCCCCCCCCCCCCCCOP(=O)([O-])OCC[N+](C)(C)C [MILTEFOSINE] |  | 5 | 23 |  | 
4 | CCCCCCCCCCCCCCCCOC[C@@H](O)COP(=O)(O)OC[C@@H](O)CO | 20 | 24 | 47 | 75 | 49

From ChEMBL document CHEMBL1139481, “Synthesis and biological activity of anticancer ether lipids that are specifically released by phospholipase A2 in tumor tissue” (J Med Chem, 2005)
